This is an account of results in ChEMBL document CHEMBL4765346, “Inhibitor design to target a unique feature in the folate pocket of Staphylococcus aureus dihydrofolate reductase” (Eur J Med Chem, 2020).

SMILES strings stand for the structures. pKi: −log10 of the molar value. Values after ≈ are worked out from the molar mass of the structure shown. Active and inactive are the calls of the source.

Experiment [1] deals with Staphylococcus aureus. The experiment is described as follows: (§1) Inhibition of recombinant Staphylococcus aureus DHFR expressed in Escherichia coli BL21 (DE3) using dihydrofolate as substrate and NADPH as cofactor incubated for 2.8 mins. In a few lines: (§2)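 Recombinant S. aureus DHFR expressed in E. coli BL21 (DE3). Reaction reconstituted with NADPH and varied inhibitor concentrations (racemates, diluted from 10 mM DMSO stock), started by adding dihydrofolate. Run at 30 °C, rate followed 2.8 min over linear range. 50% activity point from 4-parameter fit of rate vs concentration. IC50 converted to Ki by Cheng-Prusoff using previously measured KM. n ≥ 3 independent assays, duplicate technical replicates.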

Experiment [2] relates to Staphylococcus aureus. The experiment is described as follows: Antibacterial activity against Staphylococcus aureus ATCC 29213 assessed as inhibition of bacterial growth incubated for 18 hrs by spectrophotometric method. The format is functional. A digest of the protocol:
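Racemic compounds tested against standardized S. aureus strain 29213 cultures following CLSI procedure; MIC recorded; n = 2 independent assays, each with duplicate technical replicates.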

Experiment [3] can be described thus: as §1. A digest of the protocol:
as §2

The term MIC denotes the smallest concentration in the dilution series that meets the test's criterion for growth inhibition. For `COc1cc(Cc2cnc(N)nc2N)cc(/C=C/C(=O)N2N=Cc3ccccc3C2c2ccc(C)cc2)c1OC` (configuration not stated), the inhibition entry in the experiment on Staphylococcus aureus [1] was “inactive”. The MIC with Staphylococcus aureus [2] turned out to be 0.046 µg/mL (≈ 0.086 µM).

Take `COc1cc(Cc2cnc(N)nc2N)cc(/C=C/C(=O)N2N=Cc3ccccc3C2C2CCCCC2)c1OC` (configuration not stated): in the experiment with Staphylococcus aureus [1], the inhibition entry is “Active”.

Usually pKi stands for the negative decadic logarithm of the Ki, by convention in mol/L. As to `COc1cc(Cc2cnc(N)nc2N)cc(/C=C/C(=O)N2N=Cc3ccccc3C2Cc2ccc(C)cc2)c1OC` (configuration not stated), the pKi in experiment [3] was 8.64. In addition, the MIC with Staphylococcus aureus [2] worked out at 0.25 µg/mL (≈ 0.456 µM).

For the compound `COc1cc(Cc2cnc(N)nc2N)cc(/C=C/C(=O)N2N=Cc3ccccc3C2CCC(F)(F)F)c1OC` (configuration not stated), in the experiment with Staphylococcus aureus [1], the inhibition entry was “Active”.

On to `CCCC1c2ccccc2C=NN1C(=O)/C=C/c1cc(Cc2cnc(N)nc2N)cc(OC)c1OC` (configuration not stated), for which, in experiment [3], the pKi was 8.92. Besides, in the experiment with Staphylococcus aureus [2], the MIC is 0.0625 µg/mL (≈ 0.128 µM).

Consider `COc1cc(Cc2cnc(N)nc2N)cc(/C=C/C(=O)N2N=Cc3ccccc3C2CC(C)C)c1OC` (configuration not stated), for which the inhibition entry in the experiment with Staphylococcus aureus [1] is “Active”.

Consider `CCC(CC)C1c2ccccc2C=NN1C(=O)/C=C/c1cc(Cc2cnc(N)nc2N)cc(OC)c1OC` (configuration not stated), for which the inhibition entry in the experiment with Staphylococcus aureus [1] is “inactive”.

Turning to `CCCC1c2cc(OC)c(OC)cc2C=NN1C(=O)/C=C/c1cc(Cc2cnc(N)nc2N)cc(OC)c1OC` (racemic), the pKi in experiment [3] is 8.96. The MIC in the experiment with Staphylococcus aureus [2] is 1 µg/mL (≈ 1.83 µM).

In the case of `COc1cc(Cc2cnc(N)nc2N)cc(/C=C/C(=O)N2N=Cc3ccccc3C2C=C(C)C)c1OC` (configuration not stated), the inhibition result with Staphylococcus aureus [1] was “Active”.

On to `COc1cc(Cc2cnc(N)nc2N)cc(/C=C/C(=O)N2N=Cc3ccccc3C2c2cc(C)cc(C)c2)c1OC` (configuration not stated), for which the inhibition entry in the experiment on Staphylococcus aureus [1] is “inactive”.

Take `CCCC1c2cc(C)c(C)cc2C=NN1C(=O)/C=C/c1cc(Cc2cnc(N)nc2N)cc(OC)c1OC` (racemic): the pKi in experiment [3] was 8.92. The minimum inhibitory concentration (MIC) in the experiment with Staphylococcus aureus [2] came out at 0.5 µg/mL (≈ 0.972 µM).

Regarding `COc1cc(Cc2cnc(N)nc2N)cc(/C=C/C(=O)N2N=Cc3ccccc3C2c2ccccc2)c1OC` (configuration not stated), in the experiment on Staphylococcus aureus [1], the inhibition result is “Active”.

`COc1ccc(CC2c3ccccc3C=NN2C(=O)/C=C/c2cc(Cc3cnc(N)nc3N)cc(OC)c2OC)cc1` (configuration not stated): the pKi in experiment [3] is 8.92.

`COc1cc2c(cc1OC)C(C1CC1)N(C(=O)/C=C/c1cc(Cc3cnc(N)nc3N)cc(OC)c1OC)N=C2` (racemic): the pKi in experiment [3] is 9.15. The MIC with Staphylococcus aureus [2] worked out at 1 µg/mL (≈ 1.84 µM).

Consider `COc1cc(Cc2cnc(N)nc2N)cc(/C=C/C(=O)N2N=Cc3ccccc3C2C(C)C)c1OC` (configuration not stated), for which, in the experiment on Staphylococcus aureus [1], the inhibition result was “Active”. In the experiment with Staphylococcus aureus [2], the MIC was determined as 0.188 µg/mL (≈ 0.385 µM).
